The source of these data is ChEMBL document CHEMBL3407415, “Synthesis and anticancer activities of ceritinib analogs modified in the terminal piperidine ring” (Eur J Med Chem, 2015).

Data set [1] deals with NCI-H2228. In words: Cytotoxicity against human NCI-H2228 cells assessed as cell viability after 72 hrs by MTS assay. Type of data set: functional, cell-based. Conditions: NCI-H2228, 72 h. The method in brief: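 H2228 cells seeded and grown 24 h, then exposed in triplicate to a range of concentrations for 72 h at 37 °C, 5% CO₂. MTS (5 mg/mL solution) added for 4 h, medium removed, plates shaken, absorbance read at 570 nm. Inhibition computed against controls. IC50 = concentration giving 50% growth inhibition.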
A general note: Formazan colour is commonly taken as a measure of viable cells.

The next data set concerns Plasma. Kind of data set: Drug uptake in Sprague-Dawley rat plasma at 25 mg/kg, po measured over 24 hrs by HPLC analysis. Set-up: dose 25 mg/kg, route oral. The note with it: in vivo. Format: ADME, organism-based. The method in brief:
(§1)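 Male SD rats, 200–220 g, randomized into three groups (n = 4). Single oral gavage dose in 0.5% MC/0.5% Tween 80 at 10 μL/g. Plasma sampled at 0.5, 1, 3, 5, 8 and 24 h, deproteinized with ethyl acetate, vortexed and centrifuged at 4000 rpm for 5 min. Organic phase analysed for ceritinib by HPLC.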

Data set [2] concerns NCI-H2228. Kind of data set: Antitumor activity against human NCI-H2228 cells xenografted in Rowett nude rat assessed as tumor growth inhibition at 30 mg/kg/day, po administered for 14 days measured on day 15. Format: functional, organism-based. The method in brief:
(§2)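 RNU nude rats carrying H2228 tumours, randomized at mean tumour size 150 mm³ (n = 6 per group). Dosed by oral gavage, vehicle 0.5% MC/0.5% Tween 80, 10 μL/g body weight, daily for 14 days starting day 15 post-implant. Tumour volume = ab²/2. Rats killed after 14 days and tumours excised and weighed. Inhibition = (control mean tumour weight − treated mean)/control mean × 100%.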
On the technique in general: In xenograft studies the graft and the host belong to different species.

In data set [3] the test system is NCI-H2228. Kind of data set: Antitumor activity against human NCI-H2228 cells xenografted in Rowett nude rat assessed as tumor growth inhibition at 38.28 mg/kg/day, po administered for 14 days measured on day 15 relative to vehicle-treated control. Format: functional. The note with it: read-out: TGI. The method in brief: as §2
The test system of data set [4] is Rattus norvegicus. In words: Prodrug conversion in Sprague-Dawley rat assessed as release of ceritinib in plasma at 38.28 mg/kg, po measured over 24 hrs by HPLC analysis. Format: ADME, organism-based. The note with it: in vivo. On the set-up: dose 38.28 mg/kg, route oral. The method in brief: as §1
Data set [5] has as its system Rattus norvegicus. In words: Toxicity in Rowett nude rat xenografted with human NCI-H2228 cells assessed as body weight reduction at 38.28 mg/kg/day, po administered for 14 days measured during compound treatment. Type of data set: organism-based. Set-up: route oral. The note with it: in vivo, 336 h. The method in brief:
(§3)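 H2228 xenograft-bearing RNU nude rats (n = 6 per group, mean starting tumour 150 mm³) given daily oral gavage in 0.5% MC/0.5% Tween 80, 10 μL/g, for 14 consecutive days. Body weight tracked regularly throughout dosing.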

Data set [6] concerns Rattus norvegicus. Kind of data set: Prodrug conversion in Sprague-Dawley rat assessed as release of ceritinib in plasma at 36.24 mg/kg, po measured over 24 hrs by HPLC analysis. On the set-up: dose 36.24 mg/kg, route oral. Type of data set: ADME, organism-based. Conditions: in vivo. The method in brief:
as §1

Data set [7] concerns Rattus norvegicus. Kind of data set: Toxicity in Rowett nude rat xenografted with human NCI-H2228 cells assessed as body weight reduction at 36.24 mg/kg/day, po administered for 14 days measured during compound treatment. Format: organism-based. On the set-up: route oral. The note with it: in vivo, 336 h. The method in brief:
as §3

The test system of data set [8] is NCI-H2228. In words: Antitumor activity against human NCI-H2228 cells xenografted in Rowett nude rat assessed as tumor growth inhibition at 36.24 mg/kg/day, po administered for 14 days measured on day 15. Format: functional, organism-based. The method in brief:
as §2

Structures are written as SMILES. The source made the active and inactive calls. The rule behind the calls is not given here.

As a reminder, the IC50 is the concentration needed to halve the response being measured. As to `CCOP(=O)(OCC)N1CCC(c2cc(OC(C)C)c(Nc3ncc(Cl)c(Nc4ccccc4S(=O)(=O)C(C)C)n3)cc2C)CC1`, the IC50 in the data set on NCI-H2228 [1] came out at 571 nM.
Still for that read-out and setting: to `Cc1cc(Nc2ncc(Cl)c(Nc3ccccc3S(=O)(=O)C(C)C)n2)c(OC(C)C)cc1C1CCN(P(=O)(O)OCc2ccccc2)CC1` belongs 57.4 nM.
Take `Cc1cc(Nc2ncc(Cl)c(Nc3ccccc3S(=O)(=O)C(C)C)n2)c(OC(C)C)cc1C1CCNCC1` [CERITINIB]: the Drug uptake entry in the data set with Plasma is reported as “Active”. For the same molecule, the TGI result in the data set with NCI-H2228 [2] is “Active”. Besides, the IC50 with NCI-H2228 [1] came to 103 nM.
Consider `Cc1cc(Nc2ncc(Cl)c(Nc3ccccc3S(=O)(=O)C(C)C)n2)c(OC(C)C)cc1C1CCN(P(=O)(Oc2ccccc2)Oc2ccccc2)CC1`, for which, in the data set on NCI-H2228 [1], the half-maximal inhibitory concentration (IC50) amounted to 14400 nM.
In the case of `Cc1cc(Nc2ncc(Cl)c(Nc3ccccc3S(=O)(=O)C(C)C)n2)c(OC(C)C)cc1C1CCN(C(=O)OCOP(=O)(O)O)CC1`, the IC50 in the data set on NCI-H2228 [1] was 24 nM. In the data set with NCI-H2228 [3], the inhibition in vivo at 38.28 mg/kg/day is 80%. Moreover, in the data set with Rattus norvegicus [4], the Drug metabolism result is recorded as “metabolite_notdetected”. In addition, the Activity entry in the data set on Rattus norvegicus [5] is “Non-toxic”.
Turning to `COC(=O)N1CCC(c2cc(OC(C)C)c(Nc3ncc(Cl)c(Nc4ccccc4S(=O)(=O)C(C)C)n3)cc2C)CC1`, the IC50 in the data set on NCI-H2228 [1] worked out at 1110 nM.
With `CCCCCOC(=O)N1CCC(c2cc(OC(C)C)c(Nc3ncc(Cl)c(Nc4ccccc4S(=O)(=O)C(C)C)n3)cc2C)CC1`, the half-maximal inhibitory concentration (IC50) in the data set on NCI-H2228 [1] turned out to be 67200 nM.
`CCOC(=O)N1CCC(c2cc(OC(C)C)c(Nc3ncc(Cl)c(Nc4ccccc4S(=O)(=O)C(C)C)n3)cc2C)CC1`: the IC50 with NCI-H2228 [1] amounted to 1200 nM.
In the case of `CCC(C)OC(=O)N1CCC(c2cc(OC(C)C)c(Nc3ncc(Cl)c(Nc4ccccc4S(=O)(=O)C(C)C)n3)cc2C)CC1` (stereo not given), the IC50 in the data set on NCI-H2228 [1] was found to be 7400 nM.
Still for that read-out and setting: the same measure for `Cc1cc(Nc2ncc(Cl)c(Nc3ccccc3S(=O)(=O)C(C)C)n2)c(OC(C)C)cc1C1CCN(C(=O)OCOP(=O)(OCc2ccccc2)OCc2ccccc2)CC1`: 1040 nM; for `Cc1cc(Nc2ncc(Cl)c(Nc3ccccc3S(=O)(=O)C(C)C)n2)c(OC(C)C)cc1C1CCN(P(=O)(OCc2ccccc2)OCc2ccccc2)CC1`: 2690 nM.
With `CC(=O)OCOC(=O)N1CCC(c2cc(OC(C)C)c(Nc3ncc(Cl)c(Nc4ccccc4S(=O)(=O)C(C)C)n3)cc2C)CC1`, the half-maximal inhibitory concentration (IC50) in the data set with NCI-H2228 [1] is 120 nM. Moreover, the Drug metabolism result in the data set with Rattus norvegicus [6] is on record as “metabolite_notdetected”. Also, the Activity result in the data set on Rattus norvegicus [7] is on record as “Non-toxic”. Also, the TGI result with NCI-H2228 [8] is “inactive”.
